{"source": "ChEMBL document CHEMBL1765029", "about": "“Synthesis and biological evaluation of estradiol linked pyrrolo[2,1-c][1,4]benzodiazepine (PBD) conjugates as potential anticancer agents” (2011)", "note": "Activity calls are given as the source filed them. No cut-off for these calls is given here."}
{"system": "MCF7", "experiment": "Cytotoxicity against human MCF7 cells at 4 uM after 24 hrs by MTT assay", "assay_type": "functional, cell-based", "outline": "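MCF-7 cells seeded at 10,000 per well, incubated overnight, then treated at 4 µM for 24 h; DMSO control. Medium replaced with MTT, 2 h at 37 °C. Formazan solubilised in extraction buffer, absorbance read at 570 nm, expressed as percent viability.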"}
{"smiles": "COc1cc2c(cc1OCCCN1CCN(CCCOc3ccc4c(c3)CC[C@@H]3[C@@H]4CC[C@]4(C)[C@@H](O)CC[C@@H]34)CC1)N=C[C@@H]1C[C@@H](F)CN1C2=O", "Activity": "Active"}
{"smiles": "COc1cc2c(cc1OCCCN1CCN(CCCOc3ccc4c(c3)CC[C@@H]3[C@@H]4CC[C@]4(C)[C@@H](O)CC[C@@H]34)CC1)N=C[C@@H]1CCCN1C2=O", "Activity": "Active"}
{"system": "MCF7", "experiment": "Cytotoxicity against human MCF7 cells by sulforhodamine B method", "assay_type": "functional", "units": {"GI50": "nM"}}
{"smiles": "COc1cc2c(cc1OCCCN1CCN(CCCOc3ccc4c(c3)CC[C@@H]3[C@@H]4CC[C@]4(C)[C@@H](O)CC[C@@H]34)CC1)N=C[C@@H]1C[C@@H](F)CN1C2=O", "GI50": "< 100"}
{"smiles": "COc1cc2c(cc1OCCCN1CCN(CCCOc3ccc4c(c3)CC[C@@H]3[C@@H]4CC[C@]4(C)[C@@H](O)CC[C@@H]34)CC1)N=C[C@@H]1CCCN1C2=O", "GI50": 110}
{"system": "A549", "experiment": "Cytotoxicity against human A549 cells by sulforhodamine B method", "assay_type": "functional", "units": {"GI50": "nM"}}
{"smiles": "COc1cc2c(cc1OCCCN1CCN(CCCOc3ccc4c(c3)CC[C@@H]3[C@@H]4CC[C@]4(C)[C@@H](O)CC[C@@H]34)CC1)N=C[C@@H]1C[C@@H](F)CN1C2=O", "GI50": "< 100"}
{"smiles": "COc1cc2c(cc1OCCCN1CCN(CCCOc3ccc4c(c3)CC[C@@H]3[C@@H]4CC[C@]4(C)[C@@H](O)CC[C@@H]34)CC1)N=C[C@@H]1CCCN1C2=O", "GI50": 120}
{"system": "ZR-75-1", "experiment": "Cytotoxicity against human ZR-75-1 cells by sulforhodamine B method", "assay_type": "functional", "units": {"GI50": "nM"}}
{"smiles": "COc1cc2c(cc1OCCCN1CCN(CCCOc3ccc4c(c3)CC[C@@H]3[C@@H]4CC[C@]4(C)[C@@H](O)CC[C@@H]34)CC1)N=C[C@@H]1C[C@@H](F)CN1C2=O", "GI50": "< 100"}
{"smiles": "COc1cc2c(cc1OCCCN1CCN(CCCOc3ccc4c(c3)CC[C@@H]3[C@@H]4CC[C@]4(C)[C@@H](O)CC[C@@H]34)CC1)N=C[C@@H]1CCCN1C2=O", "GI50": 120}
{"system": "MCF7", "experiment": "Cell cycle arrest in human MCF7 cells assessed as accumulation at S phase using propidium iodide staining at 4 uM after 24 hrs by flow cytometry", "assay_type": "functional", "outline": "(§1)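 MCF-7 cells (5 × 10⁵ per 60 mm dish) grown 24 h, then exposed to 4 µM compound for a further 24 h; DMSO-treated control. Cells trypsinised, fixed in ice-cold 70% ethanol at 4 °C for 30 min, RNase-treated (1 mg/mL, 37 °C, 30 min), stained with propidium iodide/citrate/Triton X-100. DNA content read on 20,000 events by flow cytometry; percent cells per phase reported.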", "units": {"Activity": "%"}}
{"smiles": "COc1cc2c(cc1OCCCN1CCN(CCCOc3ccc4c(c3)CC[C@@H]3[C@@H]4CC[C@]4(C)[C@@H](O)CC[C@@H]34)CC1)N=C[C@@H]1C[C@@H](F)CN1C2=O", "Activity": 24.01}
{"smiles": "COc1cc2c(cc1OCCCN1CCN(CCCOc3ccc4c(c3)CC[C@@H]3[C@@H]4CC[C@]4(C)[C@@H](O)CC[C@@H]34)CC1)N=C[C@@H]1CCCN1C2=O", "Activity": 25.2}
{"system": "KB", "experiment": "Cytotoxicity against human KB cells by sulforhodamine B method", "assay_type": "functional", "units": {"GI50": "nM"}}
{"smiles": "COc1cc2c(cc1OCCCN1CCN(CCCOc3ccc4c(c3)CC[C@@H]3[C@@H]4CC[C@]4(C)[C@@H](O)CC[C@@H]34)CC1)N=C[C@@H]1C[C@@H](F)CN1C2=O", "GI50": 120}
{"smiles": "COc1cc2c(cc1OCCCN1CCN(CCCOc3ccc4c(c3)CC[C@@H]3[C@@H]4CC[C@]4(C)[C@@H](O)CC[C@@H]34)CC1)N=C[C@@H]1CCCN1C2=O", "GI50": 190}
{"system": "HOP-62", "experiment": "Cytotoxicity against human HOP62 cells by sulforhodamine B method", "assay_type": "functional", "units": {"GI50": "nM"}}
{"smiles": "COc1cc2c(cc1OCCCN1CCN(CCCOc3ccc4c(c3)CC[C@@H]3[C@@H]4CC[C@]4(C)[C@@H](O)CC[C@@H]34)CC1)N=C[C@@H]1C[C@@H](F)CN1C2=O", "GI50": 110}
{"smiles": "COc1cc2c(cc1OCCCN1CCN(CCCOc3ccc4c(c3)CC[C@@H]3[C@@H]4CC[C@]4(C)[C@@H](O)CC[C@@H]34)CC1)N=C[C@@H]1CCCN1C2=O", "GI50": 1140}
{"system": "not listed separately", "experiment": "Cytotoxicity against human DWD cells by sulforhodamine B method", "assay_type": "functional", "units": {"GI50": "nM"}}
{"smiles": "COc1cc2c(cc1OCCCN1CCN(CCCOc3ccc4c(c3)CC[C@@H]3[C@@H]4CC[C@]4(C)[C@@H](O)CC[C@@H]34)CC1)N=C[C@@H]1C[C@@H](F)CN1C2=O", "GI50": 100}
{"smiles": "COc1cc2c(cc1OCCCN1CCN(CCCOc3ccc4c(c3)CC[C@@H]3[C@@H]4CC[C@]4(C)[C@@H](O)CC[C@@H]34)CC1)N=C[C@@H]1CCCN1C2=O", "GI50": 120}
{"system": "not listed separately", "experiment": "Cytotoxicity against human Gurav cells by sulforhodamine B method", "assay_type": "functional", "units": {"GI50": "nM"}}
{"smiles": "COc1cc2c(cc1OCCCN1CCN(CCCOc3ccc4c(c3)CC[C@@H]3[C@@H]4CC[C@]4(C)[C@@H](O)CC[C@@H]34)CC1)N=C[C@@H]1C[C@@H](F)CN1C2=O", "GI50": 110}
{"smiles": "COc1cc2c(cc1OCCCN1CCN(CCCOc3ccc4c(c3)CC[C@@H]3[C@@H]4CC[C@]4(C)[C@@H](O)CC[C@@H]34)CC1)N=C[C@@H]1CCCN1C2=O", "GI50": 140}
{"system": "MCF7", "experiment": "Cell cycle arrest in human MCF7 cells assessed as accumulation at G2/M phase using propidium iodide staining at 4 uM after 24 hrs by flow cytometry", "assay_type": "functional", "outline": "as §1", "units": {"Activity": "%"}}
{"smiles": "COc1cc2c(cc1OCCCN1CCN(CCCOc3ccc4c(c3)CC[C@@H]3[C@@H]4CC[C@]4(C)[C@@H](O)CC[C@@H]34)CC1)N=C[C@@H]1C[C@@H](F)CN1C2=O", "Activity": 24.33}
{"smiles": "COc1cc2c(cc1OCCCN1CCN(CCCOc3ccc4c(c3)CC[C@@H]3[C@@H]4CC[C@]4(C)[C@@H](O)CC[C@@H]34)CC1)N=C[C@@H]1CCCN1C2=O", "Activity": 24.01}
{"system": "PC-3", "experiment": "Cytotoxicity against human PC3 cells by sulforhodamine B method", "assay_type": "functional", "units": {"GI50": "nM"}}
{"smiles": "COc1cc2c(cc1OCCCN1CCN(CCCOc3ccc4c(c3)CC[C@@H]3[C@@H]4CC[C@]4(C)[C@@H](O)CC[C@@H]34)CC1)N=C[C@@H]1C[C@@H](F)CN1C2=O", "GI50": "< 100"}
{"smiles": "COc1cc2c(cc1OCCCN1CCN(CCCOc3ccc4c(c3)CC[C@@H]3[C@@H]4CC[C@]4(C)[C@@H](O)CC[C@@H]34)CC1)N=C[C@@H]1CCCN1C2=O", "GI50": 140}
{"system": "COLO 205", "experiment": "Cytotoxicity against human COLO205 cells by sulforhodamine B method", "assay_type": "functional", "units": {"GI50": "nM"}}
{"smiles": "COc1cc2c(cc1OCCCN1CCN(CCCOc3ccc4c(c3)CC[C@@H]3[C@@H]4CC[C@]4(C)[C@@H](O)CC[C@@H]34)CC1)N=C[C@@H]1C[C@@H](F)CN1C2=O", "GI50": 130}
{"smiles": "COc1cc2c(cc1OCCCN1CCN(CCCOc3ccc4c(c3)CC[C@@H]3[C@@H]4CC[C@]4(C)[C@@H](O)CC[C@@H]34)CC1)N=C[C@@H]1CCCN1C2=O", "GI50": 130}
{"system": "A2780", "experiment": "Cytotoxicity against human A2780 cells by sulforhodamine B method", "assay_type": "functional", "units": {"GI50": "nM"}}
{"smiles": "COc1cc2c(cc1OCCCN1CCN(CCCOc3ccc4c(c3)CC[C@@H]3[C@@H]4CC[C@]4(C)[C@@H](O)CC[C@@H]34)CC1)N=C[C@@H]1C[C@@H](F)CN1C2=O", "GI50": "< 100"}
{"smiles": "COc1cc2c(cc1OCCCN1CCN(CCCOc3ccc4c(c3)CC[C@@H]3[C@@H]4CC[C@]4(C)[C@@H](O)CC[C@@H]34)CC1)N=C[C@@H]1CCCN1C2=O", "GI50": 1300}
{"system": "MCF7", "experiment": "Cell cycle arrest in human MCF7 cells assessed as accumulation at G0 phase using propidium iodide staining at 4 uM after 24 hrs by flow cytometry", "assay_type": "functional", "outline": "as §1", "units": {"Activity": "%"}}
{"smiles": "COc1cc2c(cc1OCCCN1CCN(CCCOc3ccc4c(c3)CC[C@@H]3[C@@H]4CC[C@]4(C)[C@@H](O)CC[C@@H]34)CC1)N=C[C@@H]1C[C@@H](F)CN1C2=O", "Activity": 0.87}
{"smiles": "COc1cc2c(cc1OCCCN1CCN(CCCOc3ccc4c(c3)CC[C@@H]3[C@@H]4CC[C@]4(C)[C@@H](O)CC[C@@H]34)CC1)N=C[C@@H]1CCCN1C2=O", "Activity": 2.84}
{"system": "MCF7", "experiment": "Cell cycle arrest in human MCF7 cells assessed as accumulation at G1 phase using propidium iodide staining at 4 uM after 24 hrs by flow cytometry", "assay_type": "functional", "outline": "as §1", "units": {"Activity": "%"}}
{"smiles": "COc1cc2c(cc1OCCCN1CCN(CCCOc3ccc4c(c3)CC[C@@H]3[C@@H]4CC[C@]4(C)[C@@H](O)CC[C@@H]34)CC1)N=C[C@@H]1C[C@@H](F)CN1C2=O", "Activity": 50.53}
{"smiles": "COc1cc2c(cc1OCCCN1CCN(CCCOc3ccc4c(c3)CC[C@@H]3[C@@H]4CC[C@]4(C)[C@@H](O)CC[C@@H]34)CC1)N=C[C@@H]1CCCN1C2=O", "Activity": 47.9}
{"system": "SiHa", "experiment": "Cytotoxicity against human SiHa cells by sulforhodamine B method", "assay_type": "functional", "units": {"GI50": "nM"}}
{"smiles": "COc1cc2c(cc1OCCCN1CCN(CCCOc3ccc4c(c3)CC[C@@H]3[C@@H]4CC[C@]4(C)[C@@H](O)CC[C@@H]34)CC1)N=C[C@@H]1C[C@@H](F)CN1C2=O", "GI50": 150}
{"smiles": "COc1cc2c(cc1OCCCN1CCN(CCCOc3ccc4c(c3)CC[C@@H]3[C@@H]4CC[C@]4(C)[C@@H](O)CC[C@@H]34)CC1)N=C[C@@H]1CCCN1C2=O", "GI50": 130}
